Hits are enriched below; roughly 1.5% of the tested compounds scored in any of these assays.
DNA FID counter: compounds displacing fluorescent DNA intercalator, primary screen, artefact control for HCV NS3 helicase inhibitor project, biochemical, FID fluorescence. DNA fluorescent intercalator displacement. inhibition, % at 7.9 µM. actives 0.17% (n = 290,000). AID 1845, 2009; in the data active = inhibition above about 37%;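 also: higher means more ethidium bromide displaced from hairpin DNA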
HCV core dimer: inhibitors of HCV core protein dimerization, primary screen, biochemical, TR-FRET, high-throughput. TR-FRET GST/Flag-core106 dimerization, 1536-well. inhibition, % at 5 µM. actives 0.33% (n = 300,000). AID 1899, 2009;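 active = inhibition above the mean of all tested compounds plus 3 SD, set per screening campaign, cut at about 45% in these data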
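Assay system – GST-tagged and Flag-tagged HCV core protein residues 1-106 · Quantity – core106 proteins, GST 13.5 nM and Flag 17 nM · Benchmarks – unlabelled core106 and no-GST-core106 wells · Read-out basis – percent inhibition of core106 dimerization signal · Detection – time-resolved FRET, ex 340 nm, em 617 and 671 nm · Schedule – 4 h at 22.5 °C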
NRP1-CendR mod: modulators of CendR peptide binding to NRP-1, primary screen, biochemical, fluorescence polarization, uHTS; FAM-RPARPAR peptide binding to NRP-1; inhibition, % at 25 µM; actives 0.85% (n = 360,000); AID 602438, 2012;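 active = inhibition or corrected inhibition above about 18%, plus a signal ratio from 0.5 to 1.5, limit read from the data, passing the limit was not always enough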
Target sequence (O14786 whole entry, looked up): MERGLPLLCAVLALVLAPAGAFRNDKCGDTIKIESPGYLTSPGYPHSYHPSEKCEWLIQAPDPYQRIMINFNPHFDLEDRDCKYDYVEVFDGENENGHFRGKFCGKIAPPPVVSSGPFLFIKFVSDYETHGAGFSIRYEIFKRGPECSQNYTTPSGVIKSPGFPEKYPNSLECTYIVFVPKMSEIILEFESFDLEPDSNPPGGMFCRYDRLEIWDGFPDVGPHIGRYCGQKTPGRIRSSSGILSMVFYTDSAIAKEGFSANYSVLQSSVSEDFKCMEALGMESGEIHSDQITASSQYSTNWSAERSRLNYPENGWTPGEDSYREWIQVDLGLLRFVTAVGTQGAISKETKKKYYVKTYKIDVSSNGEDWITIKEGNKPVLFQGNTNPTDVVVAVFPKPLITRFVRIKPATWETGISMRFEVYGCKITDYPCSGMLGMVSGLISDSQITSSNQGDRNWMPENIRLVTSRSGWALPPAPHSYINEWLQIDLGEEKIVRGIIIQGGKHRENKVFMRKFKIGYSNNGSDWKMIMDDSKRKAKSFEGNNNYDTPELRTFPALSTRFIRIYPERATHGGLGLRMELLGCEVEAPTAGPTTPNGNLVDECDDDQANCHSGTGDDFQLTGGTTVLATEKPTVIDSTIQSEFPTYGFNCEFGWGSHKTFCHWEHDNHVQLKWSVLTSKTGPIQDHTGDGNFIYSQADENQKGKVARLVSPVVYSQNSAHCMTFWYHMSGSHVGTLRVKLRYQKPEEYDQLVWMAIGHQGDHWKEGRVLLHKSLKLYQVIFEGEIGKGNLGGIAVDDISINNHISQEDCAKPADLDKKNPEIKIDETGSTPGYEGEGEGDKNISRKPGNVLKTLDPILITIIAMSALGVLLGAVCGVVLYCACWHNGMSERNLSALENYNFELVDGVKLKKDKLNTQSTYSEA
MEX-5 binding: MEX-5 zinc finger RNA-binding disruptors – biochemical, C. elegans, fluorescence polarization, MLPCN library, primary screen; Zinc finger protein mex-5 (Caenorhabditis elegans), Q9XUB2; MEX-5/FITC-TCR2 RNA binding; active compounds read low; activity score (negative = inhibition of binding), % at 10 µM; actives 0.38% (n = 300,000);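 active = inhibition past about -25% in most replicates, and total fluorescence under double the plate's negative control median, limit read from the data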
Large screens that a line does not name were inactive.

C[C@H]1CN([C@@H](C)CO)C(=O)c2cc(NC(=O)Nc3cccc4ccccc34)ccc2O[C@@H]1CN(C)Cc1ccc(-c2ccccc2)cc1	NRP1-CendR mod 25.3 (no result: DNA FID counter, HCV core dimer, MEX-5 binding)
CN(CCO)c1cccc2c1S(=O)(=O)N[C@H](Cc1ccccc1)CO2	none (no result: DNA FID counter, HCV core dimer, MEX-5 binding)
O=C(COc1ccccc1)OCC(=O)c1ccc(S(=O)(=O)N2CCCCC2)cc1	none (no result: DNA FID counter, HCV core dimer, MEX-5 binding)
CC(/C=C1\SC(=S)N(CC(=O)N2CCN(c3ccccc3)CC2)C1=O)=C\c1ccccc1	HCV core dimer 49.9
Cc1ccc(S(=O)(=O)N2CCCN(C(=O)c3cc4ccccc4[nH]3)CC2)cc1	none
Cc1cc(SCC(=O)Nc2ccc3[nH]c(=O)[nH]c3c2)nc2ccccc12	none (no result: DNA FID counter, HCV core dimer, MEX-5 binding)
CC12CNCC(C)(CN(C(c3ccccc3)c3ccccc3)C1)C2	NRP1-CendR mod 31.0
CCCCN1C(=O)C(CC(=O)NCC2CCCCC2)CC(C(=O)N2CCCCCC2)=C1C (stereo unspecified)	none (no result: DNA FID counter, HCV core dimer, MEX-5 binding)
CCOC(=O)c1oc2ccc(S(=O)(=O)n3nc(-c4ccc(OC)cc4)cc3N)cc2c1C	HCV core dimer 47.1
Cc1ccc(/C=c2\sc3nc(-c4cccnc4)nn3c2=O)cc1	none
CCOC(=O)c1c(NS(=O)(=O)c2ccc(Br)cc2)sc2c1CCC2	HCV core dimer 69.7
COc1ccc([C@H]2C[C@H](n3cc(C4CC4)nn3)[C@@H](O)CN2CC2CCCCC2)cc1	none (no result: DNA FID counter, HCV core dimer, MEX-5 binding)
COc1ccc(-c2oc(NC(C)=O)c(C#N)c2-c2ccc(OC)cc2)cc1	none
C#CCOCCOCCOCCNc1nc(N2CCN(C(=O)[C@H]([C@@H](C)CC)n3cc([C@@H](N)CC(C)C)nn3)CC2)nc(N2CCN(C(=O)[C@H](Cc3cc4ccccc4[nH]3)n3cc([C@@H](N)Cc4ccc(O)cc4)nn3)CC2)n1	DNA FID counter 44 (no result: NRP1-CendR mod)
CC(=O)N(C)c1ccc(N=Nc2c(C)[nH]n(C(N)=S)c2=O)cc1	MEX-5 binding -32
Cc1sc2nc(SCC(=O)N(CCO)CCO)n(C3CCCCC3)c(=O)c2c1C	NRP1-CendR mod 24
c1ccc(-n2cc(CN3CCCC(CN4CCCC4)C3)c(-c3ccc4c(c3)OCO4)n2)cc1 (stereo unspecified)	DNA FID counter 40.5
COc1ccc(/C=N\NC(=O)c2ccccc2F)cc1COc1ccc(F)cc1F	none
COc1ccc(N2CCN(C(=O)c3ccc(NC(=O)C4=CSCCO4)cc3)CC2)cc1	NRP1-CendR mod 35.5
O=C(Nc1ccccc1Cl)NC1(C(=O)NCc2cccnc2)CCCCC1	NRP1-CendR mod 25
CCC1=C(OC(=O)N(CC)CC)N2C(=O)OC(=NCC(=O)OC)[C@]2(C)[C@H]2C1=CC[C@H]1C(=O)N(CC)C(=O)[C@H]12	NRP1-CendR mod 35 (no result: DNA FID counter)
CCOC1=C2[C@H](c3ccccc3)N(S(=O)(=O)c3ccc(C)cc3)C(C(C)(C)C)[C@H]2C(C#N)(C#N)C(C#N)(C#N)C1 (stereo partly specified)	none (no result: DNA FID counter, HCV core dimer, MEX-5 binding)
COc1cccc(CNC(=O)CCC2CCCN(C(=O)C3=CC(=O)CC(C)(C)O3)C2)c1 (stereo unspecified)	NRP1-CendR mod 38
CSc1ccc(/C=C/C(=O)OCC(=O)NC2CCCCCC2)cc1	none (no result: DNA FID counter, HCV core dimer, MEX-5 binding)
O=C(NNC(=O)c1ccccc1O)c1ccco1	MEX-5 binding -29.2
CCOc1cccc2sc(N(CCCN(C)C)C(=O)c3ccc(S(=O)(=O)N(CC)Cc4ccccc4)cc3)nc12	DNA FID counter 37
NC(=O)C1=C[C@@H](c2ccc(Br)cc2)C[C@@H](OCc2ccc(CO)cc2)O1	none
CCCOc1ccc(NC(=O)C2CC(=O)N3CCCN=C3S2)cc1 (stereo unspecified)	none
COc1ccc(/C=N/NS(=O)(=O)c2ccc(F)cc2)cc1COc1cc(F)ccc1[N+](=O)[O-]	HCV core dimer 48.5
Cc1ccc2[nH]c3c(=O)n(CC(=O)NCCCN(C)Cc4ccccc4)ncc3c2c1	none
CCOC(=O)C[C@H]1c2cc(C(F)(F)F)ccc2S(=O)(=O)N1C(C)C	NRP1-CendR mod 33.9 (no result: DNA FID counter)
O=c1cc(CSc2nnc(-c3cccs3)n2Cc2ccccc2)nc2sc3ccccc3n12	HCV core dimer 60
COc1ccc(-c2ccnc3nc(-n4cccc4)nn23)cc1	none
OCC1OC(n2cnc3c(/C=C(\O)c4ccccc4)ncnc32)C(O)C1O (stereo unspecified)	NRP1-CendR mod 22.5 (no result: DNA FID counter, HCV core dimer, MEX-5 binding)
Cc1ccc2c(C)c(C(=O)NCc3ccc(S(N)(=O)=O)cc3)oc2c1C	none
COc1ccc(CNC[C@@H](CCCCN(C)Cc2ccc(OC)cc2)N2C[C@H](c3ccccc3)N(CCc3ccc(Cl)c(Cl)c3)C(=O)C2=O)cc1	DNA FID counter 37
CCCN(CC(=O)Nc1ccc(F)c(F)c1F)C(=O)Cc1ccc(OC)c(S(=O)(=O)N2CCOCC2)c1	none (no result: DNA FID counter, HCV core dimer, MEX-5 binding)
c1ccc2[nH]c3cc4ncnc4cc3nc2c1	MEX-5 binding -81
COC(=O)C(C)Sc1nnc(SC(C)C(=O)OC)s1 (stereo unspecified)	NRP1-CendR mod 36
COc1cc(/C=c2\sc3nc(=O)c(-c4ccccc4)nn3c2=O)ccc1OCCC(C)C	NRP1-CendR mod 40 (no result: MEX-5 binding)
CCNC(=O)C1(C)CCN(C(=O)c2cccs2)C1 (stereo unspecified)	none (no result: DNA FID counter, HCV core dimer, MEX-5 binding)
CCN1CCN(CCCNC(=O)C2CCN(c3nnc(-n4cccc4)s3)CC2)CC1	none
O=C(CC(O)(c1ccccc1)c1ccccc1)Nc1ccccn1	none (no result: DNA FID counter, HCV core dimer, MEX-5 binding)
Cc1cc(C)c(CN2CCN(C(=O)Cn3cnc4c(NCc5ccccc5)ncnc43)CC2)c(C)c1	none (no result: DNA FID counter, HCV core dimer, MEX-5 binding)
Oc1c(CN2CCOCC2)cc(CN2CCOCC2)cc1CN1CCOCC1	NRP1-CendR mod 29.0 (no result: DNA FID counter, HCV core dimer, MEX-5 binding)
Cc1ccc(C(=O)Nc2nc(C(N)C(C)C)cs2)cc1 (stereo unspecified)	none (no result: DNA FID counter, HCV core dimer, MEX-5 binding)
CC1=NN(C(N)=S)C(=O)C1N=Nc1ccc(S(N)(=O)=O)cc1 (stereo unspecified)	MEX-5 binding -69
Cn1cccc1C1Nc2ccccc2NC2=C1C(=O)CC(C)(C)C2 (stereo unspecified)	NRP1-CendR mod 22.2
O=C(Cn1cnc2sc(-c3ccccc3)cc2c1=O)NCc1ccccc1	none
c1ccc(-c2cc(NCCN3CCCCC3)c3ccccc3n2)cc1	DNA FID counter 73.8
CCN1C(=O)/C(=C2/C=Cc3ccccc3N2C)OC1=S	MEX-5 binding -28.2
COc1ccc(CNC(=O)[C@@H]2CC=C[C@@H]3CCN(Cc4ccc(Cl)c(Cl)c4)C(=O)[C@@H]32)cc1	NRP1-CendR mod 30 (no result: DNA FID counter)
COc1ccc(OC)c(/C=c2\sc3nc(-c4cccs4)nn3c2=O)c1	MEX-5 binding -51
C[C@H](CO)N1C[C@H](C)[C@@H](CN(C)Cc2cncnc2)Oc2cc(Br)ccc2S1(=O)=O	none (no result: DNA FID counter, HCV core dimer, MEX-5 binding)
COCCCNC(=O)C1Cc2cc(S(=O)(=O)N3CCCC3)ccc2N1C(C)=O (stereo unspecified)	none
CCC1=C(OC(=O)N(CC)CC)N2C(=O)OC(=NCC(=O)OC)[C@]2(Cc2ccccc2)[C@H]2C1=CC[C@H]1C(=O)N(CC(=O)OC)C(=O)[C@H]12	NRP1-CendR mod 27 (no result: DNA FID counter)
O=C(NN1C(=O)/C(=C/C=C/c2ccccc2)SC1=S)c1ccncc1	HCV core dimer 49

Screening results from PubChem.
